Assay results published in ChEMBL document CHEMBL3526004, “Interaction of silymarin flavonolignans with organic anion-transporting polypeptides” (Drug Metab Dispos, 2013).

Legend:
[1] = system: Plasma; assay: Plasma concentration in patient with chronic noncirrhotic HCV at 420 to 700 mg administered 3 times per day; format: ADME, cell-free; conditions: human
[2] = Inhibition of OATP-mediated [3H]rosuvastatin uptake in sandwich-cultured human hepatocytes at 100 uM after 8 days by beta-counting; format: ADME, cell-based, Hepatocyte
In short: (§1)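 Hepatocytes were overlaid with Matrigel (0.25 mg/ml) on day 1 and cultured to day 8 in ITS/0.1 µM dexamethasone medium, changed daily. Uptake of [3H]-E2 17G (1 µM, 1 min) or [3H]-rosuvastatin (0.5 µM, 1.5 min) was run at 37°C in HBSS with compound or vehicle. The BSP (100 µM) accumulation was subtracted, and the OATP-mediated uptake was expressed as % vehicle, normalized to BCA protein and corrected with cell-free wells.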

[3] = molecular target: T1, Solute carrier organic anion transporter family member 2B1 (Homo sapiens, UniProt O94956); assay: Inhibition of OATP2B1 (unknown origin) expressed in MDCK2 cells assessed as reduction of [3H]estrone-3-sulfate uptake after 3 mins by beta-counting in presence of OATP inhibitor BSP; format: ADME, cell-based; conditions: mdck-ii, 0.05 h
T1 sequence (O94956 whole entry): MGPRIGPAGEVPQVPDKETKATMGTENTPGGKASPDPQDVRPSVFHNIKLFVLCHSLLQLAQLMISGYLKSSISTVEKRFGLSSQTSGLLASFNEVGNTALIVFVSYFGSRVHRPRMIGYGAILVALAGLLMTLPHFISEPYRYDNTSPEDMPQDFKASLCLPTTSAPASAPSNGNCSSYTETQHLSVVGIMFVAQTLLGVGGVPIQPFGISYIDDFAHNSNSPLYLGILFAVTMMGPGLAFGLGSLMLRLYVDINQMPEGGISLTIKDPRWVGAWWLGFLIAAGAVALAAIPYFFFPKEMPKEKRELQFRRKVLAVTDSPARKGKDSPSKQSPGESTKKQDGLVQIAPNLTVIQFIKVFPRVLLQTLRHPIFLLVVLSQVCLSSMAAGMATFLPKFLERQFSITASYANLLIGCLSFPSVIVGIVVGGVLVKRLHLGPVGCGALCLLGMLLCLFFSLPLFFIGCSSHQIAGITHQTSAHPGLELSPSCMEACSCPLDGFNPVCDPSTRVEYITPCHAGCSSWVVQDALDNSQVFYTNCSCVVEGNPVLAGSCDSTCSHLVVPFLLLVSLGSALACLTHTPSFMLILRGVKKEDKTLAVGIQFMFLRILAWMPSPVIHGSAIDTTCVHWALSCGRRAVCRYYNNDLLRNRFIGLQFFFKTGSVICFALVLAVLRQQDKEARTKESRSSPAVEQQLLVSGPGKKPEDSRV

[4] = molecular target: T2, Solute carrier organic anion transporter family member 1B3 (Homo sapiens, UniProt Q9NPD5); assay: Inhibition of OATP1B3 (unknown origin) expressed in HEK293 cells assessed as reduction of [3H]estradiol-17beta-glucuronide uptake at 10 uM after 3 mins by beta-counting; format: ADME, cell-based; conditions: hek293, 0.05 h
T2 sequence (Q9NPD5 whole entry): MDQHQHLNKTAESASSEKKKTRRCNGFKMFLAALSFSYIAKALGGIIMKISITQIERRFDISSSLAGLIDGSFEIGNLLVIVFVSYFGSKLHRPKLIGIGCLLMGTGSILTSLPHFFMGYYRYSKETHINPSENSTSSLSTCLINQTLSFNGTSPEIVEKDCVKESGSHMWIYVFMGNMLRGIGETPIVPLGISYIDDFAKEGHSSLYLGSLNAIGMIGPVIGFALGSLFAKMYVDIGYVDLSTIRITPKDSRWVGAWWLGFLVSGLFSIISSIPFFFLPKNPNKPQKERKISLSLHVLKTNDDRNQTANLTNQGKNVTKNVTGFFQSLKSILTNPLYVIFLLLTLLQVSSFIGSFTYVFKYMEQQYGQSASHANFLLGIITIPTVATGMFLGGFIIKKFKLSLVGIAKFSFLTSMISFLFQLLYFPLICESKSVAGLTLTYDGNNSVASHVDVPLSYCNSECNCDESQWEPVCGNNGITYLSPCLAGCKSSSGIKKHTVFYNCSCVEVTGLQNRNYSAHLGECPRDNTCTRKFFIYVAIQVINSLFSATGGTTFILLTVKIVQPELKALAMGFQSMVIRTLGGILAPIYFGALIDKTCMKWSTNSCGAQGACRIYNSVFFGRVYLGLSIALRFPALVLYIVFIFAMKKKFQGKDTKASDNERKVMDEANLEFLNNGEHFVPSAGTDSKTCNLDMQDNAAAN
In short: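 Confluent cells were washed in PBS, then given 1 µM [3H]-E2 17G (OATP1B1, OATP1B3 HEK293) or 1 µM [3H]-E1S (OATP2B1 MDCKII) with 10 µM compound in HBSS pH 7.4 for 3 min at 37°C. Uptake into mock or parental cells was subtracted after protein normalization. Results are % vehicle, mean ± SD of at least three experiments in triplicate.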

[5] = Residual OATP-mediated [3H]estradiol-17beta-glucuronide uptake in sandwich-cultured human hepatocytes at 100 uM after 8 days by beta-counting
[6] = Inhibition of OATP-mediated [3H]estradiol-17beta-glucuronide uptake in sandwich-cultured human hepatocytes at 100 uM after 8 days by beta-counting; format: ADME, cell-based, Hepatocyte; in short: as §1

Row | Compound | concentration [1] [µM] | inhibition (INH) [2] | inhibition (INH) [3] | inhibition (INH) [4] | residual activity [5] [%] | inhibition (INH) [6]
1 | COc1cc([C@H]2Oc3cc([C@H]4Oc5cc(O)cc(O)c5C(=O)[C@@H]4O)ccc3O[C@@H]2CO)ccc1O [SILYBIN A] | 4.2 | Active | Not Active | Active | 58 | –
2 | COc1cc([C@@H]2Oc3cc([C@H]4Oc5cc(O)cc(O)c5C(=O)[C@@H]4O)ccc3O[C@H]2CO)ccc1O [SILYBIN B] | – | Active | Not Active | – | – | Active
